Results taken from paper PMC9521027 (ACS Omega, 2022).
Residue numbers refer to the chain shown, from its start.

Legend:
[1] = target: T1, URAT1 K393R mutant (Homo sapiens, UniProt Q96S37, K393R); assay: 14C-uric acid uptake assay in transfected HEK293 cells; assay type: cell-based; conditions: K393R, HEK293 cells
T1 sequence (Q96S37 1-553 K393R): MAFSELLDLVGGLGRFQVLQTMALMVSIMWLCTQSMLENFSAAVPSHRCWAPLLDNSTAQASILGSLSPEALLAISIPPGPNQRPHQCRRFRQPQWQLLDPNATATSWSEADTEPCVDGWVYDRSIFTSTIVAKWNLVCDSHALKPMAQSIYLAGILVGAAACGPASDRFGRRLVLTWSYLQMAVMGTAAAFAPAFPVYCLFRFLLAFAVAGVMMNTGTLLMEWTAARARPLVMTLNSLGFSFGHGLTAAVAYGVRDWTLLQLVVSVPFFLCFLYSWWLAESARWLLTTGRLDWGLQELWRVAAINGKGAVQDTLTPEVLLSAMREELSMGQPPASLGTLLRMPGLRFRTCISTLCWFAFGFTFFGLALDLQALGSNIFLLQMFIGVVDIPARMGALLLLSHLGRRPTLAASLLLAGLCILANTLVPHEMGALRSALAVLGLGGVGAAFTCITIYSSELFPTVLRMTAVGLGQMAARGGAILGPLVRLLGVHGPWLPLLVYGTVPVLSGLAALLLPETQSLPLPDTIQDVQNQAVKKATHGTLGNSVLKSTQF

[2] = target: T2, URAT1 K393H mutant (Homo sapiens, UniProt Q96S37, K393H); assay: as above; assay type: cell-based; conditions: K393H, HEK293 cells
T2 sequence (Q96S37 1-553 K393H): T1 sequence (Q96S37 1-553 K393R) with R393H

[3] = target: T3, URAT1 K393A mutant (Homo sapiens, UniProt Q96S37, K393A); assay: as above; assay type: cell-based; conditions: K393A, HEK293 cells
T3 sequence (Q96S37 1-553 K393A): T1 sequence (Q96S37 1-553 K393R) with R393A

[4] = target: T4, URAT1 WT (Homo sapiens, UniProt Q96S37); assay: Saturation kinetic experiment of 14C-uric acid uptake; assay type: cell-based; conditions: wild-type group
T4 sequence (Q96S37 1-553): T1 sequence (Q96S37 1-553 K393R) with R393K

[5] = target: T2, URAT1 K393H mutant; assay: 14C-uric acid binding assay with membrane protein; conditions: 2.5 μg membrane protein, 25 μM 14C-uric acid, 30 min
[6] = target: T3, URAT1 K393A mutant; assay: 14C-uric acid binding assay with membrane protein; conditions: 2.5 μg membrane protein, 25 μM 14C-uric acid, 30 min
Summary of the method: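 Membranes came from HEK293 cells transiently transfected (Lipofectamine 3000) with sequence-confirmed site-directed K393 mutant hURAT1 plasmids; control membranes came from cells transfected with pECFP empty vector. Cells were harvested in ice-cold 25 mM HEPES pH 7.3 with 125 mM sodium gluconate, and membranes were extracted with a kit. Protein was incubated at room temperature, then rapid-filtered, washed with ice-cold DPBS, dissolved in 0.1 M NaOH and scintillation-counted. n = 3, mean ± SD.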

- 14C-uric acid transport compared with WT [1]: no reduction
- 14C-uric acid transport capacity compared with WT [2]: slightly reduced
- 14C-urate transport capacity lost compared with WT [3]: 70–80%
- Vmax [4]: 654.12 µM
- 14C-uric acid binding capacity compared with WT [5]: similar
- 14C-uric acid binding compared with WT [6]: significant loss
SMILES: O=c1[nH]c(=O)c2[nH]c(=O)[nH]c2[nH]1 [uric acid]
